Experimental data gathered from unrelated publications.
Compare with care: the assays were run in different laboratories.
Target: Casein kinase II subunit alpha (CSNK2A1, Homo sapiens, UniProt P68400)

| observed | technique | concentration | remaining binding [%] | SMILES |
| --- | --- | --- | --- | --- |
| binding | – | 1 µM | 74 | COc1ccnn2ncc(-c3ccnc(N(C)C)n3)c12 |
| cell-free assay | competition with immobilised ligand | 1 µM | 92 | CC(=O)c1c(NS(C)(=O)=O)c2cc(-c3ccc(Cl)cc3)c(-c3ccc(Cl)cc3Cl)nc2n(C)c1=O |
| binding | – | 1 µM | 40 | c1cnn2ncc(-c3ccnc(N4CCC45COC5)n3)c2c1 |
| binding | competition with immobilised ligand | 0.1 µM | 73 | C[C@@H](c1ccc(-n2cnc3c(N)ncnc32)cc1)N1CCc2nn(C)c(Cc3ccccc3)c2C1=O |
| cell-free assay | competition with immobilised ligand | 1 µM | 95 | CC(=O)N1CCC(c2ccc(C(=O)NC(=N)N)cc2C(F)(F)F)CC1 |
| binding | competition with immobilised ligand | 10 µM | 72 | c1cncc(-c2cccc(Nc3nccc(NC4CCCCC4)n3)c2)c1 |
| binding | competition with immobilised ligand | 1 µM | 100 | CCN1CCN(Cc2ccc(C(=O)Nc3ccc(C)c(Oc4ccc5c(c4)CC(=O)N5)c3)cc2C(F)(F)F)CC1 |
| cell-free assay | competition with immobilised ligand | 1 µM | 100 | N#CC1(c2ccccn2)CCN(Cc2cc(C(=O)N3CCCC3)c(=O)n3ccccc23)CC1 |
| binding | – | 1 µM | 89 | N[C@H]1CCN(c2nccc(-c3cnn4ncccc34)n2)C1 |
| binding | competition with immobilised ligand | 1 µM | 71 | COc1cnc(Nc2cccc(S(N)(=O)=O)c2)nc1N1CCN(c2ccccc2)CC1 |
| cell-free assay | competition with immobilised ligand | 1 µM | 61 | O=C1NC(c2ccccn2)Sc2ccccc21 (stereo not drawn) |
| binding | – | 1 µM | 58 | F[C@@H]1CCN(c2nccc(-c3cnn4ncccc34)n2)C1 |
| binding | competition with immobilised ligand | 1 µM | 0.5 | Cc1cnc(Nc2ccc(C(=O)N3CCC(N4CCCC4)CC3)cc2)nc1-c1cc2ccccc2s1 |
| binding | competition with immobilised ligand | 1 µM | 100 | O=C(Nc1c[nH]nc1C(=O)NC1CCNCC1)c1cc(F)cc(F)c1 |
| binding | – | 1 µM | 90 | CC1CCCN1c1nccc(-c2cnn3ncccc23)n1 (stereo not drawn) |
| cell-free assay | competition with immobilised ligand | 1 µM | 65 | Cn1nc(C(F)(F)F)cc1-c1cnc(N2CCc3cc(S(=O)(=O)Nc4c(F)cc(Cl)cc4F)cc(N4CCCC4=O)c32)nc1 |
| binding | – | 1 µM | 100 | CN(C)c1ncc(F)c(-c2cnn3ncccc23)n1 |
| binding | competition with immobilised ligand | 1 µM | 23 | O=C(c1ccc(Nc2nccc(-c3cc4ccccc4s3)n2)cc1)N1CCC(N2CCCC2)CC1 |
| binding | competition with immobilised ligand | 1 µM | 75 | C=CC(=O)N1CCC(C(=O)NCC(=O)N2CCN(c3nc(-c4cnc(N)nc4C(F)F)nc(N4CCOCC4)n3)CC2)CC1 |
| cell-free assay | competition with immobilised ligand | 1 µM | 100 | CN(C(=O)c1ccccc1)c1cc(N(C)c2ccc3c(c2)CCc2ccc(C(=O)NCCN4CCOCC4)cc2C3=O)ccc1F |
| binding | competition with immobilised ligand | 1 µM | 37 | O=C(NCCCN1CCOCC1)c1ccc(Nc2nccc(-c3cc4ccccc4s3)n2)cc1 |
